Test results: ChEMBL document CHEMBL4390663, “Cationic biaryl 1,2,3-triazolyl peptidomimetic amphiphiles: synthesis, antibacterial evaluation and preliminary mechanism of action studies” (Eur J Med Chem, 2019)

Assays:
Escherichia coli [1] = assay: Induction of plasma membrane permeabilization in Escherichia coli NCTC 10418 at 64 ug/ml measured for 30 mins by propidium iodide staining based fluorescence assay relative to control; assay type: functional, organism-based
Staphylococcus aureus [2] = assay: Bactericidal activity against exponential phase of Staphylococcus aureus ATCC 29213 assessed as reduction in bacterial count at 4 ug/ml measured at 2 hrs by time-kill kinetics assay; assay type: functional, organism-based
Pseudomonas aeruginosa = assay: Antimicrobial activity against Pseudomonas aeruginosa ATCC 27853 incubated for 18 hrs by CLSI method; assay type: functional
In short: (§1)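 Screen run by CO-ADD: mid-log cultures in cation-adjusted MHB, 5 × 10^5 CFU/mL, compounds at up to 32 μg/mL in 1:2 serial dilutions (8 steps), final DMSO ≤0.5%, duplicate. 37 °C for 18 h without shaking; OD600 read against media-only and untreated-bacteria references. MIC = lowest concentration giving ≥80% inhibition; colistin standard.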

Klebsiella pneumoniae = assay: Antibacterial activity against Klebsiella pneumoniae 700603 incubated for 18 hrs by CLSI method; assay type: functional; in short: as §1
Escherichia coli [3] = assay: Induction of cytoplasmic membrane depolarization in Escherichia coli NCTC 10418 at 64 ug/ml incubated for 30 mins by diSC35 staining based fluorescence assay relative to control; assay type: functional
In short: (§2)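 Mid-log cells (1.5 McFarland) loaded with 4 µM diSC3(5) in the dark at room temperature: S. aureus in PBS 30 min; E. coli in 5 mM HEPES/20 mM glucose pH 7.2 for 60 min, then 100 mM KCl and 0.5 mM EDTA. Baseline fluorescence (ex 620/em 670 nm) ~8 min, then compound added (final 32 µg/mL S. aureus, 64 µg/mL E. coli), tracked ~30 min.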

Acinetobacter baumannii [4] = assay: Antimicrobial activity against Acinetobacter baumannii ATCC 19606 incubated for 18 hrs by CLSI method; assay type: functional; in short: as §1
Escherichia coli [5] = assay: Antibacterial activity against Escherichia coli ATCC 25922 incubated for 18 hrs by CLSI method; assay type: functional; in short: as §1
Acinetobacter baumannii [6] = assay: Antimicrobial activity against Acinetobacter baumannii incubated for 24 hrs by broth microdilution method; assay type: functional
[7] = Haemolytic activity in sheep erythrocytes at 50 ug/ml incubated for 2 hrs under shaking condition relative to control; assay type: ADME, cell-based, Ovis aries, Erythrocyte; conditions: read-out: Activity
In short: (§3)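 Compounds in PBS mixed with washed sheep erythrocytes (2% final) at 5 or 50 μg/mL, rocked 2 h at 37 °C, centrifuged; supernatant absorbance at 540 nm. PBS-only value subtracted, then expressed relative to water lysis (100%). Triplicate, means reported.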

Staphylococcus aureus [8] = assay: Antimicrobial activity against methicillin-resistant Staphylococcus aureus incubated for 24 hrs by broth microdilution method; assay type: functional
In short: (§4)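 Broth microdilution per CLSI aerobic guidance in Mueller Hinton broth, ambient air, 35 °C for 24 h. DMSO stocks were diluted in water, then serially diluted with double-strength broth inoculum added, for final 0.25–128 μg/mL. […] MIC was read visually as the lowest concentration inhibiting growth; the modal value of triplicates was recorded.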

Clostridioides difficile [9] = assay: Antimicrobial activity against Clostridium difficile incubated for 24 hrs by broth microdilution method; assay type: functional
Enterococcus faecalis [10] = assay: Antimicrobial activity against vancomycin-resistant Enterococcus faecalis incubated for 24 hrs by broth microdilution method; assay type: functional
Staphylococcus aureus [11] = assay: Antimicrobial activity against Staphylococcus aureus ATCC 29213 incubated for 24 hrs by CLSI method; assay type: functional; conditions: ATCC 29213, 24 h; in short: as §4
Staphylococcus aureus [12] = assay: Bactericidal activity against exponential phase of Staphylococcus aureus ATCC 29213 assessed as reduction in bacterial count at 64 ug/ml measured at <= 30 mins by time-kill kinetics assay relative to control; assay type: functional
Enterococcus faecalis [13] = assay: Antimicrobial activity against vancomycin-resistant Enterococcus faecalis clinical isolate incubated for 18 hrs by CLSI method; assay type: functional
Streptococcus pneumoniae [14] = assay: Antibacterial activity against MDR Streptococcus pneumoniae ATCC 700677 incubated for 18 hrs by CLSI method; assay type: functional; conditions: ATCC 700677, 18 h
Staphylococcus aureus [15] = assay: Antimicrobial activity against glycopeptide intermediate susceptible Staphylococcus aureus NRS17 incubated for 18 hrs by CLSI method; assay type: functional; conditions: NRS17, 18 h
Escherichia coli [16] = assay: Induction of plasma membrane permeabilization in Escherichia coli NCTC 10418 at 32 ug/ml measured for 30 mins by propidium iodide staining based fluorescence assay relative to control; assay type: functional
In short: (§5)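 Mid-log cells (1.5 McFarland) with 4 µM propidium iodide, dark, room temperature: S. aureus in PBS 30 min; E. coli in 5 mM HEPES/20 mM glucose pH 7.2 for 60 min, then 100 mM KCl and 0.5 mM EDTA. Fluorescence (ex 544/em 615 nm) read ~8 min baseline, then ~30 min after compound at 32 µg/mL final.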

Clostridioides difficile [17] = assay: Antibacterial activity against Clostridium difficile ATCC 700057 incubated for 48 hrs by CLSI method; assay type: functional; conditions: ATCC 700057, 48 h
In short: (§6)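 Broth microdilution per CLSI anaerobe method in pre-reduced (2-4 h) Brucella broth with haemin and vitamin K, 35 °C anaerobically for 48 h. Compounds from 5 mg/mL DMSO stocks, twofold dilutions in water mixed with double-strength broth; final 0.25–128 μg/mL. […] Triplicate; modal MIC read visually as lowest concentration inhibiting growth.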

Staphylococcus aureus [18] = assay: Bactericidal activity against exponential phase of Staphylococcus aureus ATCC 29213 assessed as reduction in bacterial count at 64 ug/ml measured at 2 hrs by time-kill kinetics assay; assay type: functional
Staphylococcus aureus [19] = assay: Induction of cytoplasmic membrane depolarization in Staphylococcus aureus ATCC 29213 at 32 ug/ml incubated for 30 mins by diSC35 staining based fluorescence assay relative to control; assay type: functional; in short: as §2
Staphylococcus aureus [20] = assay: Antimicrobial activity against glycopeptide intermediate susceptible/methicillin-resistant Staphylococcus aureus NRS1 incubated for 18 hrs by CLSI method; assay type: functional; conditions: NRS1, 18 h
Staphylococcus aureus [21] = assay: Induction of plasma membrane permeabilization in Staphylococcus aureus ATCC 29213 at 32 ug/ml measured for 30 mins by propidium iodide staining based fluorescence assay relative to control; assay type: functional; in short: as §5
[22] = Haemolytic activity in sheep erythrocytes at 5 ug/ml incubated for 2 hrs under shaking condition relative to control; assay type: ADME, cell-based, Ovis aries, Erythrocyte; conditions: read-out: Activity; in short: as §3
Escherichia coli [23] = assay: Bactericidal activity against exponential phase of Escherichia coli NCTC 10418 assessed as reduction in bacterial count at 64 ug/ml measured at <= 120 mins by time-kill kinetics assay relative to control; assay type: functional
[24] = Cytotoxicity against human HEK293 cells assessed as reduction in cell growth incubated for 20 hrs by resazurin dye-based fluorometric assay
In short: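 HEK293 cells, 5000 per well in DMEM + 10% FBS, exposed to compounds (top 32 μg/mL, 1:2 serial dilution ×8, ≤0.5% DMSO, duplicate) for 20 h at 37 °C, 5% CO2. Resazurin added (2.3 μg/mL final), 3 h further; fluorescence ex 560/em 590 nm. CC50 from sigmoidal dose-response fit against log concentration; tamoxifen standard.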

Staphylococcus aureus [25] = assay: Antimicrobial activity against methicillin-resistant Staphylococcus aureus ATCC 43300 incubated for 18 hrs by CLSI method; assay type: functional; conditions: ATCC 43300, 18 h
Staphylococcus aureus [26] = assay: Antimicrobial activity against methicillin-resistant Staphylococcus aureus clinical isolate with reduced daptomycin susceptibility incubated for 18 hrs by CLSI method; assay type: functional
Staphylococcus aureus [27] = assay: Antimicrobial activity against vancomycin resistant Staphylococcus aureus NARSA VRS10 incubated for 18 hrs by CLSI method; assay type: functional; conditions: NARSA VRS10, 18 h
Staphylococcus aureus [28] = assay: Antimicrobial activity against methicillin-resistant Staphylococcus aureus clinical isolate incubated for 18 hrs by CLSI method; assay type: functional
Clostridioides difficile [29] = assay: Antibacterial activity against Clostridium difficile NSW132 RT027 incubated for 48 hrs by CLSI method; assay type: functional; conditions: NSW132 RT027, 48 h; in short: as §6
Staphylococcus aureus [30] = assay: Antimicrobial activity against Staphylococcus aureus ATCC 43300 incubated for 18 hrs by CLSI method; assay type: functional; conditions: ATCC 43300, 18 h
Enterococcus faecalis [31] = assay: Antibacterial activity against Enterococcus faecalis ATCC 29212 incubated for 24 hrs by CLSI method; assay type: functional; conditions: ATCC 29212, 24 h
Staphylococcus aureus [32] = assay: Antibacterial activity against methicillin-resistant Staphylococcus aureus NCTC 10442 incubated for 24 hrs by CLSI method; assay type: functional; conditions: NCTC 10442, 24 h; in short: as §4
Streptococcus pneumoniae [33] = assay: Antibacterial activity against Streptococcus pneumoniae ATCC 49619 incubated for 24 hrs by CLSI method; assay type: functional; conditions: ATCC 49619, 24 h
In short: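 CLSI broth microdilution in MHB with 2.5% lysed horse blood, 5% CO2, 35 °C, 24 h. Compounds from 5 mg/mL DMSO stocks diluted in water plus double-strength broth; final 0.25–128 μg/mL. […] Triplicate; modal MIC read visually as lowest growth-inhibiting concentration.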

COLISTIN
Activity (Escherichia coli [1]): 75% | Activity (Staphylococcus aureus [2]): < 1000 CFU/mL | MIC (Pseudomonas aeruginosa): 0.25 µg/mL | MIC (Klebsiella pneumoniae): 0.25 µg/mL | Activity (Escherichia coli [3]): 400% | MIC (Acinetobacter baumannii [4]; ATCC 19606 = CIP 70.34 = JCM 6841): 0.25 µg/mL | MIC (Escherichia coli [5]): 0.125 µg/mL

CC(C)CCOc1ccc2ccccc2c1-c1c(OCC(=O)N[C@H](CCCCN)C(=O)N[C@H](CCCNC(=N)N)Cn2cc(CC3CCCCC3)nn2)ccc2ccccc12.Cl.Cl
MIC (Acinetobacter baumannii [6]): 4 µg/mL | hemolysis at 2 h, 50 ug/ml [7]: 78% | MIC (Staphylococcus aureus [8]): 2 µg/mL | MIC (Clostridioides difficile [9]): 4 µg/mL | MIC (Enterococcus faecalis [10]): 4 µg/mL

CC(C)CCOc1ccc2ccccc2c1-c1c(OCc2cn(C[C@@H](CCCCN)NC(=O)[C@@H](CCCNC(=N)N)NC(=O)CCc3ccccc3)nn2)ccc2ccccc12.Cl.Cl
MIC (Staphylococcus aureus [11]): 4 µg/mL | Activity (Staphylococcus aureus [12]): >=3 log10CFU/ml | MIC (Enterococcus faecalis [13]): 2 µg/mL | MIC (Streptococcus pneumoniae [14]): 1 to 2 µg/mL | MIC (Staphylococcus aureus [15]): 2 µg/mL | Activity (Escherichia coli [16]): 25 - 40% | MIC (Clostridioides difficile [17]): 16 µg/mL | Activity (Staphylococcus aureus [18]): < 1000 CFU/mL | Activity (Staphylococcus aureus [19]): 120 - 180% | MIC (Staphylococcus aureus [20]): 2 to 4 µg/mL | Activity (Staphylococcus aureus [21]): 600% | hemolysis at 2 h, 50 ug/ml [7]: 94.2% | hemolysis at 2 h, 5 ug/ml [22]: 1.1% | Activity (Escherichia coli [23]): >=3 log10CFU/ml | CC50 at 20 h [24]: 27.4 µg/mL | MIC (Staphylococcus aureus [25]): 1 to 2 µg/mL | MIC (Staphylococcus aureus [26]): 2 to 4 µg/mL | MIC (Pseudomonas aeruginosa; ATCC 27853, 18 h): 16 µg/mL | MIC (Klebsiella pneumoniae; Klebsiella pneumoniae, 700603, 18 h): 32 µg/mL | MIC (Staphylococcus aureus [27]): 2 µg/mL | MIC (Staphylococcus aureus [28]): 4 µg/mL | Activity (Escherichia coli [3]): 460 - 900% | MIC (Clostridioides difficile [29]): 32 µg/mL | MIC (Acinetobacter baumannii [4]; ATCC 19606 = CIP 70.34 = JCM 6841, 18 h): 32 µg/mL | MIC (Staphylococcus aureus [30]): 2 µg/mL | MIC (Escherichia coli [5]; ATCC 25922, 18 h): 8 µg/mL | MIC (Enterococcus faecalis [31]): 4 µg/mL | MIC (Staphylococcus aureus [32]): 4 µg/mL | MIC (Streptococcus pneumoniae [33]): 4 µg/mL
